Source: PubChem (several laboratories)
ASAP1 inh: inhibitors of human ASAP1 ArfGAP activity, primary screen, biochemical, fluorescence polarization | Arf-GAP with SH3 domain, ANK repeat and PH domain-containing protein 1 (Homo sapiens), … | hit rate 0.19% among 360,000 | inhibition, % at 16.5 µM | ASAP1-stimulated ARF1 GTP hydrolysis, GDP FP detection; in the data active = inhibition above about 25%
LEDGF integ inh: blockers of LEDGF/p75-dependent integrase strand transfer – biochemical, TR-FRET, high throughput, primary screen; TR-FRET IN-LEDGF/p75 DNA integration, Eu/Cy5; inhibition, % at 3.7 µM; hit rate 0.64% among 370,000; AID 743269, 2014;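 active = inhibition above the screen-wide mean plus 3 SD, cut at about 13% in these data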;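 note: signal is the Cy5 over europium emission ratio at 671 and 618 nm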
TDP2 inh: human TDP2 enzyme inhibitors, primary screen, biochemical, epi absorbance, recombinant enzyme; Tyrosyl-DNA phosphodiesterase 2 (Homo sapiens), O95551; T5PNP hydrolysis, p-nitrophenol absorbance 415 nm; inhibition, % at 12.8 µM; hit rate 0.34% among 370,000;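 active = inhibition above the mean of all tested compounds plus 3 SD, set per campaign, cut at about 25% in these data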
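Assay system: Recombinant human TDP2 | Quantity: 120 nM TDP2 per well | Incubation: 2 h at 37 °C | Signal: Epi absorbance | Evaluation: Percent inhibition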
ARFGAP1 inhibitor: inhibitors of rat ARFGAP1 GAP activity, primary screen, biochemical, fluorescence polarization, GDP tracer. inhibition, % at 16.5 µM. hit rate 0.26% among 360,000. Arfgap1-stimulated ARF1 GTP hydrolysis, GDP FP detection. AID 651572, 2012;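 active = inhibition above a per-plate limit, mean inhibition of low control wells plus 3 SD, cut at about 25% in these data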
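Material: rat Arfgap1 GAP domain (His6, aa 1-136), purified enzyme. Also added: human ARF1(Δ1-17)-GTP substrate. Compound dosing: 16.5 µM single point, 1.26% DMSO. Timing: enzyme reaction 120 min at 25 °C after 20 min preincubation. Signal: GDP detection by fluorescence polarization. Read-out basis: percent inhibition of GAP-stimulated GDP formation, scaled between DMSO and no-Arfgap1 medians.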
CASP6 VEID inh: human caspase-6 inhibitors, primary screen, biochemical, VEID-R110 fluorescence, single point, set 2. hit rate 0.53% among 350,000. inhibition, % at 12.5 µM. purified caspase-6, Z-VEID-R110 cleavage fluorescence. AID 686996, 2013;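 active = mean inhibition across replicates at least about 35%, with every replicate also reaching that limit, limit read from the data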
Target sequence (P55212 24-179 limits assumed): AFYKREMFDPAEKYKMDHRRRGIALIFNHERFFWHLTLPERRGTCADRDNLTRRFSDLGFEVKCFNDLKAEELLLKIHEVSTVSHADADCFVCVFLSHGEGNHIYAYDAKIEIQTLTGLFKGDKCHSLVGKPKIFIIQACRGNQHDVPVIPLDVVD
Target sequence (P55212 194-293 limits assumed): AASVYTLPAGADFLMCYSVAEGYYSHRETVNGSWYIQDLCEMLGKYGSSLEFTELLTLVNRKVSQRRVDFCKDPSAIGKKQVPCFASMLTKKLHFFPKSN
IN multimer act: HIV-1 IN multimer formation enhancers, counter-screen for LEDGF/p75 integration inhibitor project, biochemical, TR-FRET | shares compounds with LEDGF integ inh | TR-FRET HIV-1 integrase multimerization | activation, % at 7.7 µM | hit rate 17% among 2,000; in the data active = activation above about 8.9%
TRFRET interf: TR-FRET optical interference artefacts, confirmation, artefact control for LEDGF/p75-dependent integration inhibitor project, biochemical, HIV-1 IN multimerization. TR-FRET optical interference counterscreen. 2,000 tested, under 10 active. shares compounds with LEDGF integ inh. inhibition, % at 7.7 µM;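 active = inhibition above the mean over all tested compounds plus 3 SD, which no compound reached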
IN-LEDGF confirm: inhibitors of HIV-1 IN-LEDGF/p75 DNA integration, confirmation, biochemical, TR-FRET | shares compounds with LEDGF integ inh | TR-FRET LEDGF/p75-dependent HIV-1 integration | inhibition, % at 3.7 µM | hit rate 36% among 2,000 | AID 1053136, 2014; in the data active = inhibition above about 14%
Numbers stand for hits; i = inactive; nt = not tested or not shown. Rows were chosen to be rich in hits. Some 1.3% of all compounds tested hit in one or more screens of this group.

SMILES	ASAP1 inh	LEDGF integ inh	TDP2 inh	ARFGAP1 inhibitor	CASP6 VEID inh	IN multimer act	TRFRET interf	IN-LEDGF confirm
Cc1cc(/C=C2\C(=O)NC(=O)N(c3ccc(F)cc3)C2=O)c(C)n1-c1cccc(C(=O)O)c1	i	i	i	i	i	nt	nt	nt
CCCCCCOc1ccc(CN2CCN(C)CC2)cc1	i	i	i	i	i	nt	nt	nt
O=C(O)c1ccc(N=Cc2c(O)[nH]c(=O)[nH]c2=O)cc1	i	i	i	i	i	nt	nt	nt
Cc1cc(/C=C2\C(=O)NC(=O)N(c3ccccc3F)C2=O)c(C)n1-c1cc(C(=O)O)cc(C(=O)O)c1	i	40	i	i	i	14	i	39
C[C@]12CCC3C(CC[C@H]4C[C@H](N)CC[C@]34C)C1CC[C@H]2O (some centres undefined)	i	21	i	i	i	i	i	i
